Assay results taken from ChEMBL document CHEMBL4665627 (Eur J Med Chem, 2019).
In brackets after ≈: the same amount, converted by molar mass.

Columns and labels:
Type in all cases: functional
Staphylococcus aureus [1] = assay: Antibacterial activity against methicillin-resistant Staphylococcus aureus N315 assessed as inhibition of bacterial growth after 24 hrs by CLSI protocol based two fold serial dilution method
Staphylococcus aureus [2] = assay: Antibacterial activity against Staphylococcus aureus ATCC 25923 assessed as inhibition of bacterial growth after 24 hrs by CLSI protocol based two fold serial dilution method
Summary of the method: (§1)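 Two-fold serial broth dilution in 96-well plates following CLSI; MIC (mM) taken as the lowest concentration giving complete growth inhibition; MIC values from three independent experiments.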

Candida tropicalis = assay: Antifungal activity against Candida tropicalis assessed as inhibition of fungal growth after 24 hrs by CLSI protocol based two fold serial dilution method; summary of the method: as §1
Acinetobacter baumannii = assay: Antibacterial activity against Acinetobacter baumannii assessed as inhibition of bacterial growth after 24 hrs by CLSI protocol based two fold serial dilution method; summary of the method: as §1
Enterococcus faecalis = assay: Antibacterial activity against Enterococcus faecalis assessed as inhibition of bacterial growth after 24 hrs by CLSI protocol based two fold serial dilution method; summary of the method: as §1
Pseudomonas aeruginosa [3] = assay: Antibacterial activity against Pseudomonas aeruginosa ATCC 27853 assessed as inhibition of bacterial growth after 24 hrs by CLSI protocol based two fold serial dilution method; summary of the method: as §1
Aspergillus fumigatus = assay: Antifungal activity against Aspergillus fumigatus assessed as inhibition of fungal growth after 24 hrs by CLSI protocol based two fold serial dilution method; summary of the method: as §1
Pseudomonas aeruginosa [4] = assay: Antibacterial activity against Pseudomonas aeruginosa assessed as inhibition of bacterial growth after 24 hrs by CLSI protocol based two fold serial dilution method; summary of the method: as §1
Candida albicans [5] = assay: Antifungal activity against Candida albicans assessed as inhibition of fungal growth after 24 hrs by CLSI protocol based two fold serial dilution method; summary of the method: as §1
Escherichia coli [6] = assay: Antibacterial activity against Escherichia coli assessed as inhibition of bacterial growth after 24 hrs by CLSI protocol based two fold serial dilution method; summary of the method: as §1
Staphylococcus aureus [7] = assay: Antibacterial activity against Staphylococcus aureus ATCC 29213 assessed as inhibition of bacterial growth after 24 hrs by CLSI protocol based two fold serial dilution method
Escherichia coli [8] = assay: Antibacterial activity against Escherichia coli ATCC 25922 assessed as inhibition of bacterial growth after 24 hrs by CLSI protocol based two fold serial dilution method; summary of the method: as §1
Staphylococcus aureus [9] = assay: Antibacterial activity against Staphylococcus aureus assessed as inhibition of bacterial growth after 24 hrs by CLSI protocol based two fold serial dilution method; summary of the method: as §1
Klebsiella pneumoniae = assay: Antibacterial activity against Klebsiella pneumoniae assessed as inhibition of bacterial growth after 24 hrs by CLSI protocol based two fold serial dilution method; summary of the method: as §1
Candida parapsilosis = assay: Antifungal activity against Candida parapsilosis ATCC 22019 assessed as inhibition of fungal growth after 24 hrs by CLSI protocol based two fold serial dilution method; settings: Lodderomyces parapsilosis; summary of the method: as §1
Candida albicans [10] = assay: Antifungal activity against Candida albicans ATCC 90023 assessed as inhibition of fungal growth after 24 hrs by CLSI protocol based two fold serial dilution method; summary of the method: as §1

| SMILES | MIC (Staphylococcus aureus [1]) | MIC (Staphylococcus aureus [2]) | MIC (Candida tropicalis) | MIC (Acinetobacter baumannii) | MIC (Enterococcus faecalis) | MIC (Pseudomonas aeruginosa [3]) | MIC (Aspergillus fumigatus) | MIC (Pseudomonas aeruginosa [4]) | MIC (Candida albicans [5]) | MIC (Escherichia coli [6]) | MIC (Staphylococcus aureus [7]) | MIC (Escherichia coli [8]) | MIC (Staphylococcus aureus [9]) | MIC (Klebsiella pneumoniae) | MIC (Candida parapsilosis) | MIC (Candida albicans [10]) |
| --- | --- | --- | --- | --- | --- | --- | --- | --- | --- | --- | --- | --- | --- | --- | --- | --- |
| CCn1cc(-c2csc(N)n2)c(=O)c2cc(N3CCN(CC(C)=O)CC3)c(Cl)cc21 | 72 µM (≈ 32.1 µg/mL) | 288 µM (≈ 128 µg/mL) | 288 µM (≈ 128 µg/mL) | 288 µM (≈ 128 µg/mL) | 288 µM (≈ 128 µg/mL) | 36 µM (≈ 16.1 µg/mL) | 575 µM (≈ 256 µg/mL) | 288 µM (≈ 128 µg/mL) | 575 µM (≈ 256 µg/mL) | 1150 µM (≈ 513 µg/mL) | 575 µM (≈ 256 µg/mL) | 288 µM (≈ 128 µg/mL) | 144 µM (≈ 64.2 µg/mL) | 72 µM (≈ 32.1 µg/mL) | 288 µM (≈ 128 µg/mL) | 144 µM (≈ 64.2 µg/mL) |
| CCCCCCCCCCCCN1CCN(c2cc3c(cc2F)c(=O)c(-c2csc(N)n2)cn3CC)CC1 | 946 µM (≈ 513 µg/mL) | 946 µM (≈ 513 µg/mL) | 236 µM (≈ 128 µg/mL) | 473 µM (≈ 256 µg/mL) | 946 µM (≈ 513 µg/mL) | 473 µM (≈ 256 µg/mL) | 473 µM (≈ 256 µg/mL) | 473 µM (≈ 256 µg/mL) | 473 µM (≈ 256 µg/mL) | 473 µM (≈ 256 µg/mL) | 946 µM (≈ 513 µg/mL) | 946 µM (≈ 513 µg/mL) | 473 µM (≈ 256 µg/mL) | 946 µM (≈ 513 µg/mL) | 473 µM (≈ 256 µg/mL) | 946 µM (≈ 513 µg/mL) |
| CCn1cc(-c2csc(N)n2)c(=O)c2cc(N3CCN(c4cc5c(cc4F)c(=O)c(-c4csc(N)n4)cn5CC)CC3)c(Cl)cc21 | 757 µM (≈ 513 µg/mL) | 757 µM (≈ 513 µg/mL) | 757 µM (≈ 513 µg/mL) | 757 µM (≈ 513 µg/mL) | 757 µM (≈ 513 µg/mL) | 757 µM (≈ 513 µg/mL) | 189 µM (≈ 128 µg/mL) | 757 µM (≈ 513 µg/mL) | 757 µM (≈ 513 µg/mL) | 189 µM (≈ 128 µg/mL) | 757 µM (≈ 513 µg/mL) | 757 µM (≈ 513 µg/mL) | 757 µM (≈ 513 µg/mL) | 379 µM (≈ 257 µg/mL) | 757 µM (≈ 513 µg/mL) | 757 µM (≈ 513 µg/mL) |
| CCn1cc(-c2csc(N)n2)c(=O)c2cc(F)c(N3CCN(CC(=O)N(CCO)CCO)CC3)cc21 | 62 µM (≈ 32.2 µg/mL) | 8 µM (≈ 4.15 µg/mL) | 62 µM (≈ 32.2 µg/mL) | 62 µM (≈ 32.2 µg/mL) | 15 µM (≈ 7.78 µg/mL) | 62 µM (≈ 32.2 µg/mL) | 15 µM (≈ 7.78 µg/mL) | 62 µM (≈ 32.2 µg/mL) | 62 µM (≈ 32.2 µg/mL) | 62 µM (≈ 32.2 µg/mL) | 62 µM (≈ 32.2 µg/mL) | 15 µM (≈ 7.78 µg/mL) | 124 µM (≈ 64.3 µg/mL) | 62 µM (≈ 32.2 µg/mL) | 31 µM (≈ 16.1 µg/mL) | 8 µM (≈ 4.15 µg/mL) |
| CCn1cc(-c2csc(N)n2)c(=O)c2cc(F)c(N3CCN(Cc4ccc(Cl)cc4Cl)CC3)cc21 | 15 µM (≈ 7.99 µg/mL) | 60 µM (≈ 31.9 µg/mL) | 482 µM (≈ 257 µg/mL) | 482 µM (≈ 257 µg/mL) | 121 µM (≈ 64.4 µg/mL) | 121 µM (≈ 64.4 µg/mL) | 482 µM (≈ 257 µg/mL) | 241 µM (≈ 128 µg/mL) | 482 µM (≈ 257 µg/mL) | 241 µM (≈ 128 µg/mL) | 241 µM (≈ 128 µg/mL) | 482 µM (≈ 257 µg/mL) | 482 µM (≈ 257 µg/mL) | 241 µM (≈ 128 µg/mL) | 15 µM (≈ 7.99 µg/mL) | 482 µM (≈ 257 µg/mL) |
| CCn1cc(-c2csc(N)n2)c(=O)c2cc(F)c(N3CCN(Cc4ccc(Cl)c(Cl)c4)CC3)cc21 | 15 µM (≈ 7.99 µg/mL) | 241 µM (≈ 128 µg/mL) | 482 µM (≈ 257 µg/mL) | 482 µM (≈ 257 µg/mL) | 30 µM (≈ 16 µg/mL) | 241 µM (≈ 128 µg/mL) | 241 µM (≈ 128 µg/mL) | 482 µM (≈ 257 µg/mL) | 482 µM (≈ 257 µg/mL) | 241 µM (≈ 128 µg/mL) | 241 µM (≈ 128 µg/mL) | 15 µM (≈ 7.99 µg/mL) | 482 µM (≈ 257 µg/mL) | 241 µM (≈ 128 µg/mL) | 8 µM (≈ 4.26 µg/mL) | 482 µM (≈ 257 µg/mL) |
| CCn1cc(-c2csc(N)n2)c(=O)c2cc(F)c(N3CCN(Cc4ccc(F)cc4)CC3)cc21 | 67 µM (≈ 32.3 µg/mL) | 133 µM (≈ 64 µg/mL) | 133 µM (≈ 64 µg/mL) | 266 µM (≈ 128 µg/mL) | 67 µM (≈ 32.3 µg/mL) | 67 µM (≈ 32.3 µg/mL) | 266 µM (≈ 128 µg/mL) | 1060 µM (≈ 512 µg/mL) | 133 µM (≈ 64 µg/mL) | 67 µM (≈ 32.3 µg/mL) | 532 µM (≈ 256 µg/mL) | 33 µM (≈ 15.9 µg/mL) | 133 µM (≈ 64 µg/mL) | 266 µM (≈ 128 µg/mL) | 67 µM (≈ 32.3 µg/mL) | 17 µM (≈ 8.19 µg/mL) |
| OC(Cn1cncn1)(Cn1cncn1)c1ccc(F)cc1F [FLUCONAZOLE] |  |  | 26 µM (≈ 7.96 µg/mL) |  |  |  | 836 µM (≈ 256 µg/mL) |  | 13 µM (≈ 3.98 µg/mL) |  |  |  |  |  | 13 µM (≈ 3.98 µg/mL) | 7 µM (≈ 2.14 µg/mL) |
| C=CCN1CCN(c2cc3c(cc2F)c(=O)c(-c2csc(N)n2)cn3CC)CC1 | 78 µM (≈ 32.3 µg/mL) | 19 µM (≈ 7.86 µg/mL) | 155 µM (≈ 64.1 µg/mL) | 77 µM (≈ 31.8 µg/mL) | 155 µM (≈ 64.1 µg/mL) | 155 µM (≈ 64.1 µg/mL) | 77 µM (≈ 31.8 µg/mL) | 155 µM (≈ 64.1 µg/mL) | 77 µM (≈ 31.8 µg/mL) | 77 µM (≈ 31.8 µg/mL) | 39 µM (≈ 16.1 µg/mL) | 155 µM (≈ 64.1 µg/mL) | 155 µM (≈ 64.1 µg/mL) | 77 µM (≈ 31.8 µg/mL) | 155 µM (≈ 64.1 µg/mL) | 77 µM (≈ 31.8 µg/mL) |
